Molecules are shown by their SMILES. Activity calls are given as the source filed them. The calls are words filed in the database; no cut-off is given here.

Type in all cases: functional
Test [1] deals with T47D. The experiment in a line: Estrogenic activity in human T47D cells assessed as drug level causing stimulation of cell proliferation equivalent to 10 pM estradiol after 96 hrs by alamar blue assay. In outline: (§1)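 Cells seeded at 10^4 per well in phenol red-free RPMI with 5% DCC-treated FBS. Compounds added in DMSO (vehicle control 1% DMSO) for 96 h at 37 °C, 5% CO2, with serial estradiol dilutions run alongside. Alamar Blue for 3 h, fluorescence ex 530/em 590 nm. Estradiol-equivalent concentration fitted by linear regression from at least five concentrations in quadruplicate.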
In general terms: Alamar Blue is a resazurin reagent that responds to reducing activity.

The test system of test [2] is MCF7. The experiment in a line: Estrogenic activity in human MCF7 cells assessed as drug level causing stimulation of cell proliferation equivalent to 100 pM estradiol after 96 hrs by alamar blue assay. In outline: as §1
Test [3] deals with T47D. The experiment in a line: Estrogenic activity in human T47D cells assessed as drug level causing stimulation of cell proliferation equivalent to 100 pM estradiol after 96 hrs by alamar blue assay. The procedure, abridged:
as §1

The subject of test [4] is MCF7. As to the kind of experiment: Estrogenic activity in human MCF7 cells assessed as drug level causing stimulation of cell proliferation equivalent to 10 pM estradiol after 96 hrs by alamar blue assay. In outline: as §1
For test [5], the system named is MCF7. As to the kind of experiment: Estrogenic activity in luciferase transfected human MCF7 cells assessed as drug level causing stimulation of cell proliferation equivalent to 10 pM estradiol by luciferase reporter gene assay. In outline: (§2)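 Reporter assay in MCF-7 or T47D cells transiently transfected with luciferase. Compounds tested from 0.01 to 10 µM. Luciferase induction is expressed as the compound concentration equivalent to the 10 or 100 pM estradiol response. Values come from linear regression over at least five concentrations in quadruplicate.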
On the technique in general: Reporter assays use an easily measured gene product as a stand-in for the process of interest.

Test [6] deals with MCF7. As to the kind of experiment: Estrogenic activity in luciferase transfected human MCF7 cells assessed as drug level causing stimulation of cell proliferation equivalent to 100 pM estradiol by luciferase reporter gene assay. The procedure, abridged:
as §2

In test [7] the test system is T47D. The experiment in a line: Estrogenic activity in luciferase transfected human T47D cells assessed as drug level causing stimulation of cell proliferation equivalent to 10 pM estradiol by luciferase reporter gene assay. In outline: as §2
Test [8] deals with T47D. The experiment in a line: Estrogenic activity in luciferase transfected human T47D cells assessed as drug level causing stimulation of cell proliferation equivalent to 100 pM estradiol by luciferase reporter gene assay. In outline:
as §2

With `COc1ccc(C2COc3cc(O)ccc3C2=O)c(OC)c1OC` (stereo not drawn), the Activity in the test on T47D [1] was 6.1 µM; with MCF7 [2] it was 46.3 µM; with T47D [3], more than 100 µM; with MCF7 [4], 2.5 µM; in the test on MCF7 [5], more than 100 µM; in the test with MCF7 [6], more than 100 µM. Besides, the Activity was 3.3 µM in the test with T47D [7] and more than 100 µM in the test on T47D [8].
Turning to `COc1ccc(C2COc3cc(O)ccc3C2=O)c(O)c1` (stereo not drawn), the Activity in the test on T47D [1] was 1.5 µM; with MCF7 [2], 45.3 µM; in the test on T47D [3], 33.7 µM; with MCF7 [4] it was 5.7 µM; in the test on MCF7 [5], more than 100 µM; in the test with MCF7 [6], more than 100 µM. Further, the Activity in the test with T47D [7] is 7.3 µM; in the test with T47D [8], more than 100 µM.
As for `COc1ccc(C2COc3cc(O)ccc3C2=O)cc1O` (stereo not drawn), the Activity in the test on T47D [1] was more than 100 µM; in the test with MCF7 [2], more than 100 µM; with T47D [3], more than 100 µM; in the test on MCF7 [4] it was 24.5 µM; in the test on MCF7 [5], more than 100 µM; in the test with MCF7 [6] it was more than 100 µM. Further, the Activity with T47D [7] is 6 µM; in the test with T47D [8] it was more than 100 µM.
With `COc1ccc([C@@H]2COc3cc(O)ccc3C2)c(OC)c1O`, the Activity in the test with T47D [1] was 0.4 µM; with MCF7 [2], more than 100 µM; in the test with T47D [3], 6.4 µM; in the test with MCF7 [4], more than 100 µM; in the test with MCF7 [5], 0.9 µM; in the test with MCF7 [6], 7.8 µM. Moreover, the Activity with T47D [7] was 6.3 µM; in the test on T47D [8], more than 100 µM.
Regarding `COc1cc(O)c([C@@H]2COc3cc(O)ccc3C2)cc1OC`, the Activity is 0.02 µM with T47D [1]; 0.2 µM with MCF7 [2]; more than 100 µM in the test with T47D [3]; 1.1 µM in the test on MCF7 [4]; more than 100 µM with MCF7 [5]; more than 100 µM with MCF7 [6]. For the same compound, the Activity in the test on T47D [7] and in the test on T47D [8] was more than 100 µM each time.
Turning to `COc1cc(OC)c(-c2coc3cc(O)cc(O)c3c2=O)cc1OC`, the Activity is 0.1 µM in the test with T47D [1]; more than 100 µM in the test on MCF7 [2]; more than 100 µM with T47D [3]; more than 100 µM with MCF7 [4]; 5.4 µM with MCF7 [5]; 7.8 µM in the test with MCF7 [6]. Also, the Activity was 6.3 µM with T47D [7] and more than 100 µM in the test with T47D [8].
As for `COc1ccc([C@H]2COc3cc(O)cc(O)c3C2=O)cc1O`, the Activity was 0.5 µM with T47D [1]; more than 100 µM in the test on MCF7 [2]; 5.7 µM with T47D [3]; 2.9 µM in the test on MCF7 [4]; 0.6 µM in the test with MCF7 [5]; 2.7 µM in the test with MCF7 [6]. Besides, the Activity was 1.3 µM in the test with T47D [7] and more than 100 µM in the test on T47D [8].
As to `COc1ccc(-c2coc3cc(O)cc(O)c3c2=O)c(OC)c1`, the Activity was 0.4 µM in the test on T47D [1]; 19.6 µM in the test on MCF7 [2]; more than 100 µM in the test on T47D [3]; 3.2 µM with MCF7 [4]; more than 100 µM in the test with MCF7 [5]; more than 100 µM in the test with MCF7 [6]. Besides, the Activity with T47D [7] amounted to 1.8 µM; in the test on T47D [8] it was 3.1 µM.
On to `COc1ccc([C@H]2COc3cc(O)ccc3C2=O)c(OC)c1O`, for which the Activity with T47D [1] is 2.1 µM; with MCF7 [2], 9.4 µM; in the test on T47D [3], 8.9 µM; in the test on MCF7 [4], 2.1 µM; with MCF7 [5], more than 100 µM; in the test with MCF7 [6], more than 100 µM. Further, the Activity is 0.6 µM with T47D [7] and more than 100 µM with T47D [8].
With `COc1cc(-c2coc3cc(O)ccc3c2=O)ccc1O`, the Activity was more than 100 µM with T47D [1]; more than 100 µM in the test with MCF7 [2]; more than 100 µM in the test on T47D [3]; 4.7 µM in the test on MCF7 [4]; 1.1 µM in the test with MCF7 [5]; 2.2 µM in the test on MCF7 [6]. Besides, the Activity in the test with T47D [7] came out at 1.2 µM; in the test on T47D [8], 5.8 µM.
With `COc1ccc([C@@H]2COc3cc(O)ccc3C2)c(O)c1`, the Activity was 0.02 µM in the test with T47D [1]; more than 100 µM in the test on MCF7 [2]; 0.2 µM with T47D [3]; more than 100 µM with MCF7 [4]; more than 100 µM in the test with MCF7 [5]; more than 100 µM in the test on MCF7 [6]. In addition, the Activity in the test on T47D [7] and in the test on T47D [8] was more than 100 µM in each case.
Take `COc1ccc(C2COc3c(ccc(O)c3O)C2)c(OC)c1O` (stereo not drawn): the result with T47D [1], with MCF7 [2], in the test on T47D [3], with MCF7 [4], with MCF7 [5] and in the test with MCF7 [6] was inactive. The outcome with T47D [7] and with T47D [8] was inactive.
For the compound `O=C1c2c(O)cc(O)cc2O[C@H](c2ccccc2)[C@H]1O`, the result in the test with T47D [1], in the test on MCF7 [2], with T47D [3], in the test on MCF7 [4], in the test with MCF7 [5] and in the test on MCF7 [6] was inactive. Besides, the outcome with T47D [7] and with T47D [8] was inactive.
For `COc1cc2c(cc1O)C1c3ccc(O)cc3OCC1O2` (racemic), the result with T47D [1], in the test on MCF7 [2], in the test with T47D [3], in the test on MCF7 [4], in the test on MCF7 [5] and in the test on MCF7 [6] was inactive. For the same compound, the result in the test with T47D [7] and in the test on T47D [8] was inactive.
In the case of `COc1ccc(-c2coc3cc(O)ccc3c2=O)c(OC)c1` [2'-METHOXYFORMONETIN], the Activity in the test on T47D [1] is 0.01 µM; with MCF7 [2], 5.2 µM; in the test on T47D [3], 1.7 µM; in the test on MCF7 [4], 0.3 µM; with MCF7 [5] it was more than 100 µM; in the test on MCF7 [6], more than 100 µM. For the same compound, the Activity in the test on T47D [7] was 1.8 µM; in the test on T47D [8] it was 6.2 µM.
Consider `COc1ccc(-c2coc3cc(O)cc(O)c3c2=O)cc1` [BIOCHANIN], for which the Activity is 0.3 µM with T47D [1]; 3.8 µM with MCF7 [2]; 0.5 µM in the test on T47D [3]; 0.3 µM in the test with MCF7 [4]; more than 100 µM with MCF7 [5]; more than 100 µM with MCF7 [6]. For the same compound, the Activity in the test with T47D [7] and with T47D [8] was 0.01 µM in each case.
Turning to `COC1=CC(=O)C(c2coc3cc(O)ccc3c2=O)=CC1=O` [BOWDICHIONE], the Activity is more than 100 µM in the test on T47D [1]; 1.4 µM with MCF7 [2]; more than 100 µM in the test with T47D [3]; 0.01 µM in the test with MCF7 [4]; 0.7 µM in the test on MCF7 [5]; 0.9 µM in the test with MCF7 [6]. Besides, the Activity with T47D [7] and in the test on T47D [8] was more than 100 µM in each case.
In the case of `COc1ccc(-c2coc3cc(O)ccc3c2=O)cc1O` [CALYCOSIN], the Activity in the test with T47D [1] is 4.1 µM; in the test with MCF7 [2], more than 100 µM; in the test on T47D [3] it was more than 100 µM; in the test on MCF7 [4] it was more than 100 µM; with MCF7 [5], 0.6 µM; in the test on MCF7 [6], 4.7 µM. The values for the Activity in the test with T47D [7] and in the test on T47D [8] were 8.8 µM and more than 100 µM, respectively.
Consider `COc1cc([C@H]2Oc3cc(O)ccc3C(=O)[C@@H]2O)ccc1O` [ERYCIBENIN D], for which the Activity was 5.7 µM in the test with T47D [1]; more than 100 µM in the test on MCF7 [2]; more than 100 µM in the test on T47D [3]; more than 100 µM in the test on MCF7 [4]; more than 100 µM with MCF7 [5]; more than 100 µM in the test on MCF7 [6]. In addition, the Activity in the test with T47D [7] is 0.3 µM; with T47D [8], more than 100 µM.
As for `COc1ccc(-c2coc3cc(O)ccc3c2=O)cc1` [FORMONONETIN], the Activity in the test with T47D [1] was 0.03 µM; in the test with MCF7 [2], more than 100 µM; in the test on T47D [3], more than 100 µM; with MCF7 [4] it was more than 100 µM; with MCF7 [5], 0.01 µM; in the test with MCF7 [6], 0.01 µM. The Activity with T47D [7] and in the test on T47D [8] was 0.01 µM throughout.
For `O=c1c(-c2ccc(O)cc2)coc2cc(O)cc(O)c12` [GENISTEIN], the Activity amounted to 0.01 µM in the test with T47D [1]; 0.11 µM in the test on MCF7 [2]; 0.08 µM with T47D [3]; 0.01 µM in the test on MCF7 [4]; 0.01 µM in the test with MCF7 [5]; 0.01 µM with MCF7 [6]. The results for the Activity with T47D [7] and in the test with T47D [8] were 0.01 µM and 0.6 µM, respectively.

Values taken from ChEMBL document CHEMBL1153749, “Flavonoids from the heartwood of the Thai medicinal plant Dalbergia parviflora and their effects on estrogenic-responsive human breast cancer cells” (2009).
